# Screening results: PubChem BioAssay, Johns Hopkins Ion Channel Center
# TRPC4 PAM = allosteric potentiators of mouse TRPC4 channel; HEK293 TRPC4beta/mu-opioid, DAMGO EC20, Fluo-4 Ca2+ flux; hits give high values; AID 2227; actives 0.42% (n = 310,000); B-score at 10 µM;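 active means B-score of calcium response area above 5 SD of library B-scores, with initial fluorescence ratio within 5 SD of library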
# TRPC4 agonist = TRPC4 (mouse) channel activation; actives 0.49% (n = 310,000); HEK293 TRPC4beta/mu-opioid, Fluo4 calcium fluorescence; hits give high values; B-score at 10 µM; AID 2237; Q9QUQ5;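 active means B-score above 5 SD of library B-scores, and initial fluorescence ratio not above library mean plus 5 SD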;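 further: positive B-score marks a calcium rise read as TRPC4 activation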
#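 system = HEK293 cells stably co-expressing mouse TRPC4beta and mu-opioid receptor | schedule = Fluo4 dye loading 45 min at room temperature, 110 s recording | measure = B-scored integrated calcium fluorescence ratio | signal = Fluo4 calcium-sensitive dye fluorescence, kinetic, 1 Hz baseline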
# TRPC4 block = TRPC4 (mouse) channel inhibition; Q9QUQ5; HEK293 TRPC4beta/mu-opioid, DAMGO-evoked Fluo4 calcium flux; hits give low values; B-score at 10 µM; actives 0.39% (n = 300,000);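 active means B-score over 3 SD under the library average, no early fluorescence shift, positive overall ratio signal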
#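 Assay system: TRPC4beta/mu-opioid receptor HEK293 cell line; compound dosing: single concentration per test compound; detection: Fluo4 Ca2+ flux fluorescence; evaluation: per-well B score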
# TRPC6 activator = activators of mouse TRPC6 channel; actives 0.13% (n = 310,000); HEK293-TRPC6 membrane potential dye fluorescence; hits give high values; B-score at 10 µM; Q61143; AID 2550;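 active means B-score of the integrated fluorescence ratio above library mean plus 3 SD, and starting fluorescence ratio within library mean plus 5 SD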;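 further: higher score means more depolarization so channel activation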
# TRPC6 inhibitor = blocks the mouse TRPC6 cation channel; B-score at 10 µM; actives 1.1% (n = 310,000); HEK293-TRPC6, membrane potential dye, ACh-evoked depolarization; hits give low values; Q61143;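 active means B-score under library mean minus 3 SD, initial fluorescence not abnormally high, positive integrated signal ratio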;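 further: B-score derived from integrated fluorescence ratio over the kinetic read; more negative B-score means stronger inhibition of depolarization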
# Numbers stand for hits; i = inactive; ! = not active in a repeat. Rows were chosen to be rich in hits. Some 2.3% of all compounds tested hit in one or more screens of this group.
SMILES,TRPC4 PAM,TRPC4 agonist,TRPC4 block,TRPC6 activator,TRPC6 inhibitor
NC(N)=N/N=C/c1cn(-c2ccccc2)nc1-c1cccs1,i,97,i,i,i
c1ccc2oc(N3CCNCC3)nc2c1,44,72,i,i,i
CC(=O)c1cc(C#N)c(N2CCN(C)CC2)nc1C,i,i,i,i,i
OC12Oc3ccccc3C=C1N1CCC2CC1 (stereo not given),i,i,i,i,i
CCN1CCN(Cc2cc(Br)cc(Br)c2O)CC1,i,200,i,i,i
CC(=O)O[C@]1(c2ccccc2)CCN(C)[C@H]2CCCC[C@@H]21,i,i,i,i,i
COc1ccc(C(CNC(=O)Cc2ccc(Cl)c(Cl)c2)N(C)C)cc1 (stereo not given),i,173,i,i,i
CC(=O)OC1(c2ccccc2)CCN(C2CCCCC2)CC1C (stereo not given),i,i,-6,i,i
O=C1NC(=O)C(CCc2ccncc2)(Cc2ccc(OCc3ccccc3)cc2)C(=O)N1,i,i,i,i,i
c1ccc2nc(OCCN3CC3)ccc2c1,18,i,i,i,i
Cc1ccc(Cl)cc1N1CCN(CCN)CC1,i,155,i,i,i
Fc1cccc(C2NCCc3[nH]cnc32)c1 (stereo not given),i,162,i,i,i
CN1Cc2cccnc2N(C)Cc2cc(Cl)ccc21,i,i,i,i,i
CCOC(=O)C1(CCc2ccccc2)CCN(Cc2csc(C(C)=O)c2)CC1,i,49,i,i,i
CCN(CC)P(c1n(C)cc[n+]1C)N(CC)CC,i,i,i,i,i
COC(=O)C1=C(c2ccccc2)C[C@@H]2CC[C@H]1N2C(=O)N1CCC(C)CC1,i,i,i,i,i
Nc1cc(N2CCNCC2)ccc1[N+](=O)[O-],26,77,i,i,i
Cc1ccc(-c2nc(N(C)C3CCN(C)CC3)c3ccccc3n2)cc1,24,i,i,i,i
Clc1ccccc1CN1CCNCC1,i,i,i,i,i
O=c1[nH]c2ccccc2c(=O)n1-c1ccc(Cl)cc1Cl,i,i,i,i,i
N/C(=N\[N+](=O)[O-])N1CCN(C(=O)Oc2ccccc2)CC1,i,i,i,i,i
C=CCn1c(O)c(C=NCCN2CCOCC2)c(=O)[nH]c1=S,10,i,i,i,i
COc1ccc(CCNC(C)CCc2ccc(OC)cc2)cc1 (stereo not given),i,i,i,i,i
CNCCc1nc(N)n[nH]1,i,101,i,i,i
COc1ccc(C(CNC(=O)Cc2ccc(Cl)c(Cl)c2)N2CCCCC2)cc1 (stereo not given),i,i,i,i,i
SMILES,TRPC4 PAM,TRPC4 agonist,TRPC4 block,TRPC6 activator,TRPC6 inhibitor
CNC(=O)N(C)c1ccc(C(O)(C(=O)OC)C(F)(F)F)cc1 (stereo not given),i,i,i,i,i
CCC(=O)OC1(Cc2ccc(CC)cc2)CC(C)N(C)CC1C (stereo not given),i,48,-8,i,i
Cc1ccccc1CN1CCNCC1,15,i,i,i,i
CC(C)CN(CC(C)C)c1ccc(C=C2C(=O)NC(=S)NC2=O)cc1[N+](=O)[O-],i,i,-7,i,i
CCOC(=O)C(O)(c1ccc(NC(=S)NC(=O)c2ccc(Cl)cc2Cl)c(C)c1)C(F)(F)F (stereo not given),16,i,i,i,i
COc1ccc(NC(=O)C2C3CCC(O3)C2C(=O)O)c(OC)c1 (stereo not given),i,i,i,i,i
Cc1nn(C)cc1/C=C1/CC2C3CC=C4CC(O)CCC4(C)C3CCC2(C)C1=O (stereo not given),10,i,i,i,i
CCOC(=O)C(O)(c1ccc(NC(=S)NC(=O)c2ccc(Cl)cc2Cl)cc1)C(F)(F)F (stereo not given),13,i,i,i,i
CN(C)C(CNC(=O)Cc1ccc(Br)cc1)c1ccccc1 (stereo not given),i,175,i,i,i
Clc1ccc(C2NCCc3[nH]cnc32)cc1 (stereo not given),i,i,i,i,i
O=[N+]([O-])c1ccc(N2CCNCC2)cc1Sc1ccccn1,i,i,i,i,i
COc1ccc(C2NCCc3[nH]cnc32)cc1 (stereo not given),i,175,i,i,i
COc1ccc(CN2CCN(C(=O)Cc3ccccc3)CC2)c(OC)c1,i,i,i,i,i
CC12CCC3C(CC=C4CC(O)CCC43C)C1C/C(=C\c1ccccc1F)C2=O (stereo not given),i,i,i,i,i
CCC(=NC1CCN(Cc2ccccc2)CC1)c1c(O)[nH]c(=O)[nH]c1=O,10,i,i,i,i
CC1(C)CSC(=NCc2ccccc2)N1,i,68,i,i,i
CC(=O)OC1N=C(c2ccccc2Cl)c2cc(Br)ccc2N(C)C1=O (stereo not given),i,i,i,i,i
CC(=O)OC1N=C(c2ccccc2Cl)c2cc(Br)ccc2NC1=O (stereo not given),i,i,i,i,i
c1ccc(C2CC3CC(c4ccco4)N2O3)cc1 (stereo not given),i,i,i,i,i
CCOC(=O)C(NC(=O)CC)(Nc1ccc(C(O)(C(=O)OCC)C(F)(F)F)cc1C)C(F)(F)F (stereo not given),i,i,i,i,i
Cc1ccc(C2=CCNCC2)cc1,i,i,i,i,i
COc1cc(C)c(CNCCc2c[nH]c3ccccc23)cc1C,i,144,i,i,i
Cc1cccc(OP(=O)(Nc2cccnc2)Oc2cccc(C)c2)c1,11,i,i,i,i
COc1cc2c(cc1OC)C(C(=O)NC(C)C)C1CCCCN1C2=O (stereo not given),i,i,i,i,i
COc1ccc(CCN)cc1O,i,43,i,i,i
SMILES,TRPC4 PAM,TRPC4 agonist,TRPC4 block,TRPC6 activator,TRPC6 inhibitor
CCOC(=O)C1(CCc2ccccc2)CCN(Cc2cccc3cnccc23)CC1,i,i,i,i,i
Oc1c(Br)cc(Br)cc1CN1CCN(Cc2ccccc2)CC1,20,i,i,i,i
O=[N+]([O-])c1ccc(N2CCNCC2)cc1NCc1ccco1,i,i,i,i,i
O=[N+]([O-])c1ccc(N2CCNCC2)c2ncccc12,24,69,i,i,-5.55
CCN(CC)c1nc2c(C)cccn2c(=O)c1C=C1C(=O)NC(=O)NC1=O,14,i,i,i,i
CN=C1CN(O)C(c2ccccc2)=c2cc(Cl)ccc2=N1,i,i,i,i,i
CNc1cc(N2CCNCC2)ccc1[N+](=O)[O-],13,i,i,i,i
CN1CCN(c2ccc([N+](=O)[O-])c3cccnc23)CC1,18,64,i,i,i
